In paper PMC7816766 (Journal of Medicinal Chemistry, 2020):

Legend:
[1] = tested on: EGFR, JAK2, Src, AKT and ERK1/2; experiment: Immunoblotting for nonspecific effects in MDA-MB-231 cells; assay type: cell-based, human; details: 1 or 3 μM
[2] = tested on: MDA-MB-231 and MDA-MB-468 cells; experiment: Induction of apoptosis, PARP cleavage by Western blotting; assay type: cell-based, human; details: 1 or 3 μM, 3–24 h
[3] = tested on: MDA-MB-231 or MDA-MB-468 cells; experiment: Cell viability/growth of breast cancer cells harboring active STAT3; assay type: cell-based, human; details: at 1 μM or less
Human HLM MetID study = assay type: in vitro ADME; details: preliminary results
[4] = tested on: STAT3 DNA-binding activity in MDA-MB-468 cells; experiment: Constitutive STAT3 DNA-binding activity in treated breast cancer cells; assay type: cell-based, human
Procedure, shortened: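 MDA-MB-468 cells were treated with 5 μM test compound for 1–3 h; controls received 0.05% DMSO. Nuclear extracts of equal total protein were incubated with 33P-labelled hSIE probe (c-fos m67 variant) for 30 min at 30 °C. STAT3:DNA complexes were then resolved by EMSA. Results came from two to three independent determinations.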

[5] = tested on: human breast cancer cells; experiment: Combination treatment with docetaxel or cisplatin, CyQuant assay; assay type: cell-based; details: 1 μM 7g for 6 h, then 0–100 nM docetaxel or 0–20 μM cisplatin, 72 h
[6] = tested on: c-Myc, VEGF, Bcl-2, survivin; experiment: Immunoblotting for STAT3 target gene expression in MDA-MB-231 cells; assay type: cell-based, human; details: 1 or 3 μM, 3–24 h
Procedure, shortened: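 MDA-MB-231 cells were treated with 1 or 3 μM test compound for 3–24 h; controls received 0.05% DMSO. Whole-cell lysates were prepared in RIPA buffer. Equal total protein was run on SDS-PAGE and immunoblotted for c-Myc, Bcl-2, VEGF and survivin, with tubulin as loading control. Results came from two to three independent determinations.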

MDA-MB-231 cells = experiment: Clonogenic; assay type: cell-based, human; details: treated once
Procedure, shortened: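 Cells were seeded as single-cell cultures at 250 cells per well. They were treated once the next day with test compound at 0–1 μM and cultured until large colonies were visible. Colonies were stained with crystal violet for 4 h and photographed. Data came from three independent determinations.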

pY705STAT3 = experiment: Immunoblotting for pY705STAT3 in treated breast cancer cells; assay type: cell-based, human; details: 1–5 μM, 0–24 h (BBI-608 0.5–5 μM, 2–3 h)
Procedure, shortened: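 Controls received 0.05% DMSO. Equal-protein RIPA whole-cell lysates were immunoblotted for pY705STAT3, STAT3 and tubulin. Results came from two to three independent determinations.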

Structure (SMILES): O=C1OCc2cc(N(Cc3ccc(C4CCCCC4)cn3)C(=O)[C@H]3CCN3S(=O)(=O)c3c(F)c(F)c(F)c(F)c3F)ccc21 [Compound 7g]
- effect on tyrosine kinases EGFR, JAK2, Src, or AKT and ERK1/2 [1]: no measurable effect
- PARP cleavage [2]: induced poly (ADP-ribose) polymerase (PARP) cleavage
- viability, anchorage-dependent and independent growth, and colony formation [3]: strongly inhibited
- species found in HLM MetID study (Human HLM MetID study): both the parent compound and its hydroxy-acid metabolite
- earliest time of inhibition of STAT3 DNA-binding activity in cells ([4]; MDA-MB-468): 5 min
- constitutive STAT3 DNA-binding activity in cells ([4]; cells treated with 1–5 μM (BBI-608 0.5–5 μM, 2–3 h)): inhibited to variable degrees
- response to combined treatment with docetaxel or cisplatin [5]: strong shift of the dose–response curves to the left indicative of an enhanced response
- expression of STAT3 target genes c-Myc, VEGF, Bcl-2, survivin [6]: inhibited the expression
- inhibition of colony formation (MDA-MB-231 cells; 0.5 μM): significant inhibition of colony formation
- inhibition of colony formation (MDA-MB-231 cells; 1 μM): complete inhibition of colony formation
- pY705STAT3 in breast cancer cells (pY705STAT3): inhibited pY705STAT3 in dose- and time-dependent manner
